Results from different studies.
Compare with care: the assays were run in different laboratories.
Target: Testis-specific serine/threonine-protein kinase 1 (TSSK1B, Homo sapiens, UniProt Q9BXA7)
Sequence (Q9BXA7 1-367, as in one of the studies): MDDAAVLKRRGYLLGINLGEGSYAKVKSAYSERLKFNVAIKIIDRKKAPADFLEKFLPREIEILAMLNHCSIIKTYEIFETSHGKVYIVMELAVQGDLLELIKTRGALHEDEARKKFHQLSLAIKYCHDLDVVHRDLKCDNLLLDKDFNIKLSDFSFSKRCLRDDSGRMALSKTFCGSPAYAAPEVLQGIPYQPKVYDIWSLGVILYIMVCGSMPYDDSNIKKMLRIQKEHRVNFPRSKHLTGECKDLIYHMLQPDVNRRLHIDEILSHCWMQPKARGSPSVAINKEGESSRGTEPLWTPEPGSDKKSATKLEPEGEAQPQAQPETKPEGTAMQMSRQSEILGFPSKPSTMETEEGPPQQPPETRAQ

For `O=C(N1CCS(=O)(=O)CC1)N1C[C@H](c2ccc(OC(F)(F)F)cc2)C[C@H](c2nc(C3CC3)no2)C1`, the remaining binding was 95% (cell-free assay; competition with immobilised ligand; 1 µM).
With `F[C@@H]1CCN(c2nccc(-c3cnn4ncccc34)n2)C1` the remaining binding was 100% (binding; 1 µM).
`C[C@@H](c1ccc(-n2cnc3c(N)ncnc32)cc1)N1CCc2nn(C)c(Cc3ccccc3)c2C1=O` gave a remaining binding of 100% (binding; competition with immobilised ligand; 0.1 µM).
The remaining binding of `N[C@H]1CCN(c2nccc(-c3cnn4ncccc34)n2)C1` is reported as 100% (binding; 1 µM).
For `CCN1CCN(Cc2ccc(C(=O)Nc3ccc(C)c(Oc4ccc5c(c4)CC(=O)N5)c3)cc2C(F)(F)F)CC1`, the remaining binding was 93% (binding; competition with immobilised ligand; 1 µM).
For `N#Cc1ccccc1CSc1nnc2c(n1)[nH]c1ccccc12`, the remaining binding was 100% (binding; competition with immobilised ligand; 10 µM).
With `Nc1ncc2c(n1)-c1c([nH]c3ccc(C#CC4CC4)cc13)CCCC2` the remaining binding was 100% (binding; competition with immobilised ligand; 1 µM).
For `CNC(=O)Nc1ccc2c(c1)CC[C@@]21OC(=O)N(CC(=O)N(Cc2ccc(F)cc2)[C@@H](C)C(F)(F)F)C1=O`, the remaining binding was 84% (cell-free assay; competition with immobilised ligand; 1 µM).
`C[C@H]1CCN(c2nccc(-c3cnn4ncccc34)n2)C1` has a remaining binding of 98% (binding; 1 µM).
With `COc1ncc2cc3ccccc3nc2c1C#N` the remaining binding was 97% (cell-free assay; competition with immobilised ligand; 5 µM).
With `CN(C)c1nccc(-c2cnn3ncccc23)n1` the remaining binding was 100% (binding; 1 µM).
`NS(=O)(=O)c1cc(NC(=O)Cc2ccccc2)ccc1Oc1cccc(Cl)c1` has a remaining binding of 100% (cell-free assay; competition with immobilised ligand; 1 µM).
For `COc1cnc(Nc2cccc(S(N)(=O)=O)c2)nc1N1CCN(c2ccccc2)C(=O)C1`, the remaining binding was 92% (binding; competition with immobilised ligand; 1 µM).
`NS(=O)(=O)c1cc(NC(=O)C2(c3ccccc3Cl)CC2)ccc1Oc1cccc(Cl)c1` gave a remaining binding of 100% (cell-free assay; competition with immobilised ligand; 1 µM).
`C[C@@H]1CN(c2ccc3ncc(-c4ccc5[nH]nc(C6CC6)c5c4)n3n2)C[C@H](C)O1` gave a remaining binding of 78% (binding; competition with immobilised ligand; 50 nM).
`O=C(c1ccc(Nc2nccc(-c3cc4ccccc4s3)n2)cc1)N1CCC(N2CCCC2)CC1` has a remaining binding of 100% (binding; competition with immobilised ligand; 1 µM).
With `CC1CCCN1c1nccc(-c2cnn3ncccc23)n1` (centres unmarked) the remaining binding was 100% (binding; 1 µM).
The remaining binding of `Cn1cc(Cl)c2c(Oc3c(F)cc(Nc4cc(Cl)nc(N)n4)cc3F)ccnc21` is reported as 100% (cell-free assay; competition with immobilised ligand; 0.1 µM).
With `c1cnn2ncc(-c3ccnc(N4CCC45COC5)n3)c2c1` the remaining binding was 65% (binding; 1 µM).
For `O=C(Nc1c[nH]nc1C(=O)NC1CCNCC1)c1cc(F)cc(F)c1`, the remaining binding was 100% (binding; competition with immobilised ligand; 1 µM).
`COc1ccc2c(c1)O[C@@H](c1ccc(OC)c(OC)c1)C[C@H]2NC(=O)C1(c2ccc3c(c2)OC(F)(F)O3)CC1` gave a remaining binding of 100% (cell-free assay; competition with immobilised ligand; 1 µM).
The remaining binding of `Cc1cnn2ncc(-c3ccnc(N(C)C)n3)c2c1` is reported as 100% (binding; 1 µM).
For `O=C(NCCCN1CCOCC1)c1ccc(Nc2ncc(Cl)c(-c3ccc(Cl)s3)n2)cc1`, the remaining binding was 62% (binding; competition with immobilised ligand; 1 µM).
The remaining binding of `Cc1noc([C@H]2C[C@@H](c3ccc(C(F)(F)F)cc3)CN(C(=O)N3CCS(=O)(=O)C3)C2)n1` is reported as 100% (cell-free assay; competition with immobilised ligand; 1 µM).
With `Cc1cnc(Nc2ccc(C(=O)N3CCC(N4CCCC4)CC3)cc2)nc1-c1cc2ccccc2s1` the remaining binding was 85% (binding; competition with immobilised ligand; 1 µM).
`CC(C)CC(=O)N1CCc2nc(-c3ccc(Br)cc3)nc(N(C)Cc3ccccc3)c2C1` has a remaining binding of 99% (cell-free assay; competition with immobilised ligand; 0.1 µM).
